How the values were obtained:
[1] = system: PC-3; assay: Cytotoxicity against human PC3 cells by sulforhodamine B assay; format: functional, cell-based
Outline: (§1)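 Cells in RPMI 1640 with 10% FBS and 2 mM L-glutamine, seeded at densities suited to doubling time, preincubated 24 h at 37 °C, 5% CO2. Drug added for a further 48 h. Fixed with cold TCA (final 10%) for 60 min at 4 °C, then SRB-stained. Bound dye eluted with 10 mM Tris base and read at 540 nm (690 nm reference). Growth taken relative to control wells. IC50 read from dose-response graphs. Triplicate wells, three repeat experiments.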

[2] = system: COLO 205; assay: Cytotoxicity against human Colo205 cells by sulforhodamine B assay; format: functional, cell-based; outline: as §1
[3] = system: ZR-75-1; assay: Cytotoxicity against human ZR-75-1 cells by sulforhodamine B assay; format: functional, cell-based; outline: as §1
[4] = system: SiHa; assay: Cytotoxicity against human SiHa cells by sulforhodamine B assay; format: functional, cell-based; outline: as §1
[5] = system: A2780; assay: Cytotoxicity against human A2780 cells by sulforhodamine B assay; format: functional, cell-based; outline: as §1
[6] = system: MCF7; assay: Cytotoxicity against human MCF7 cells by sulforhodamine B assay; format: functional, cell-based; outline: as §1
[7] = system: HOP-62; assay: Cytotoxicity against human Hop62 cells by sulforhodamine B assay; format: functional, cell-based; outline: as §1
[8] = system: DNA; assay: Binding affinity for calf thymus DNA at 20 uM after 18 hrs by thermal denaturation assay; format: nucleic-acid assay; conditions: Bos taurus

SMILES	ΔTm [8]	IC50 [1]	IC50 [2]	IC50 [3]	IC50 [4]	IC50 [5]	IC50 [6]	IC50 [7]
COc1cccc2c1C(=O)c1c(O)c3c(c(O)c1C2=O)C[C@@](O)(C(=O)CO)C[C@@H]3O[C@H]1C[C@H](N)[C@H](O)[C@H](C)O1 [DOXORUBICIN]	–	500 nM	2000 nM	600 nM	1500 nM	500 nM	500 nM	1000 nM
COc1cc2c(cc1OCCCCC(=O)Nc1cccc3c1C(=O)c1ccccc1C3=O)N=C[C@@H]1CCCN1C2=O	5.2 °C	800 nM	< 1000 nM	500 nM	1200 nM	500 nM	600 nM	1000 nM
COc1cc2c(cc1OCCCC(=O)Nc1cccc3c1C(=O)c1ccccc1C3=O)N=C[C@@H]1CCCN1C2=O	9.1 °C	800 nM	1800 nM	500 nM	1800 nM	500 nM	1400 nM	800 nM

Continued, in another order:

ΔTm [8]	SMILES	IC50 [1]	IC50 [2]	IC50 [3]	IC50 [4]	IC50 [5]	IC50 [6]	IC50 [7]
6 °C	COc1cc2c(cc1OCCCCCOc1ccc(OCCCCCOc3cc4c(cc3OC)C(=O)N3CCC[C@H]3C=N4)c3c1C(=O)c1ccccc1C3=O)N=C[C@@H]1CCCN1C2=O	1000 nM	< 1000 nM	1500 nM	800 nM	500 nM	1200 nM	1400 nM
1.6 °C	COc1cc2c(cc1OCCCCOc1ccc(OCCCCOc3cc4c(cc3OC)C(=O)N3CCC[C@H]3C=N4)c3c1C(=O)c1ccccc1C3=O)N=C[C@@H]1CCCN1C2=O	7000 nM	10000 nM	–	9000 nM	10000 nM	9000 nM	–
17.9 °C	COc1cc2c(cc1OCCCOc1ccc(OCCCOc3cc4c(cc3OC)C(=O)N3CCC[C@H]3C=N4)c3c1C(=O)c1ccccc1C3=O)N=C[C@@H]1CCCN1C2=O	600 nM	< 1000 nM	500 nM	800 nM	600 nM	600 nM	< 1000 nM
